What was measured:
Photodegradation = assay type: physicochemical; details: photostability; 10 μmol·L^–1 in 60% ACN/H2O/0.09% TFA; laser 440 nm; 0 to 50 min
How it was run: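 Test compound was irradiated in solution at room temperature with a pulsed 10 Hz laser at 440 nm for 50 min. UV/vis absorption spectra were recorded before irradiation and every 5 min. Absorbance maximum at 440 nm was plotted against time, and the change was taken as the difference between initial and final readings.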

Candida albicans cells = details: cited from earlier work
[1] = system: Trichosporon beigelii cells; details: cited from earlier work
human erythrocytes = details: cited from earlier work
bacteria = details: cited from earlier work
HeLa cells = details: cited from earlier work

Row | Substance | Difference of absorbance at 440 nm in 50 min of exposure to light (Photodegradation) | Growth inhibition of Candida albicans cells (Candida albicans cells) | Cell penetration and nuclear localisation [1] | Hemolytic effect (human erythrocytes) | Growth inhibition of bacteria (bacteria) | Cell penetration and nuclear localisation (HeLa cells)
1 | 5(6)-carboxyfluorescein [FAM] | 0.022 |  |  |  |  | 
2 | TAT peptide (47-58): carboxyl-free analogue of TAT(47-57)-NH2 |  | inhibit the growth | penetrate, and localize in the nucleus | without hemolytic effect | inhibit the growth | penetrate, and localize in the nucleus
